Assay results from ChEMBL document CHEMBL1135411, “Design and synthesis of a novel series of 1,2-disubstituted cyclopentanes as small, potent potentiators of 2-amino-3-(3-hydroxy-5-methyl-isoxazol-4-yl)propanoic acid (AMPA) receptors” (J Med Chem, 2002).

Tests used:
[1] = target: T1, Glutamate receptor 4 (Homo sapiens, UniProt P48058); assay: % potentiation of responses mediated by 100 uM L-glutamate in human transfected HEK293 cells expressing homomeric iGluR4 flip receptors at a dose of 3 uM.; type: functional, cell-based
T1 sequence (P48058 whole entry): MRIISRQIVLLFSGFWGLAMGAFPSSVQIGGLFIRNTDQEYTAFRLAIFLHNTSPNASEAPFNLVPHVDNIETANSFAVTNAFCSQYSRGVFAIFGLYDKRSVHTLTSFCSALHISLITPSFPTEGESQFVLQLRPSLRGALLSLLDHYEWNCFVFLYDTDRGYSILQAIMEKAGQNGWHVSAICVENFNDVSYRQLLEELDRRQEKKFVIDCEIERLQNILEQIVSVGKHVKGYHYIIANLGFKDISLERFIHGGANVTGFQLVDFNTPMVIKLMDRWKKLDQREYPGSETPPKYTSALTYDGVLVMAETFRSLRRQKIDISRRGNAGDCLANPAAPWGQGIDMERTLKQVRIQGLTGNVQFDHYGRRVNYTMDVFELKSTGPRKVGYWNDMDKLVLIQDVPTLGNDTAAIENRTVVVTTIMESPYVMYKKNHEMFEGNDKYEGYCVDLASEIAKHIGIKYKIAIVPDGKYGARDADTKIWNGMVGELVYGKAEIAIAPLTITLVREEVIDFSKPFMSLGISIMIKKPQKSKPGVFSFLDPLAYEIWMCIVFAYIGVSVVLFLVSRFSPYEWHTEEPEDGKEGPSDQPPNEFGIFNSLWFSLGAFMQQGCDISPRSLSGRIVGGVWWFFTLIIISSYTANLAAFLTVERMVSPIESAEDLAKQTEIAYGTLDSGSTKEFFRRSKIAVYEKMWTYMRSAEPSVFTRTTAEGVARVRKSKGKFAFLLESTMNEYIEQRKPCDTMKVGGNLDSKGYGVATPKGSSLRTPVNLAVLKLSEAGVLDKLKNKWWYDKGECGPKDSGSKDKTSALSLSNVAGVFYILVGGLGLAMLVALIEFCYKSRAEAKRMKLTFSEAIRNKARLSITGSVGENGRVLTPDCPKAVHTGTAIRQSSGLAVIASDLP
How it was run: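 HEK293 cells stably expressing human iGluR4 flip, as confluent monolayers, loaded 60 min with 20 µM Fluo3-AM in HEPES-buffered saline (5 mM CaCl2, pH 7.1-7.3), then washed. Compound was added 5 min before 100 µM glutamate. Fluorescence was read just before glutamate and 3 min after. Potentiation at 3 µM, the highest dose tested, was expressed relative to 100 µM cyclothiazide (n = 1).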

[2] = target: T1, Glutamate receptor 4; assay: Potentiation of responses mediated by 100 uM L-glutamate in transfected HEK293 cells expressing human homomeric iGluR4 flip receptors.; type: functional, cell-based
How it was run: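 Calcium influx was measured in confluent HEK293 cells stably expressing human homomeric iGluR4 flip, loaded 60 min with 20 µM Fluo3-AM in HEPES buffer (pH 7.1-7.3, 5 mM Ca2+). Compound at several concentrations preceded 100 µM glutamate by 5 min. Fluorescence was read before and 3 min after glutamate. Responses were scaled to 100 µM cyclothiazide, and EC50 was taken as the mean of at least three experiments.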

SMILES	Potentiation [1]	EC50 [2]
CC(C)S(=O)(=O)N[C@@H]1CCC[C@@H]1c1ccc(Cl)cc1 (racemic)		247 nM
CC(CNS(=O)(=O)C(C)C)c1ccc(Br)cc1 (racemic)	26%	
CC(C)S(=O)(=O)N[C@H]1CCC[C@@H]1c1ccc(Br)cc1		82.1 nM
Cc1ccc([C@H]2CCC[C@H]2NS(=O)(=O)C(C)C)cc1 (racemic)		434 nM
CC(C)S(=O)(=O)N[C@H]1CCC[C@@H]1c1ccc(I)cc1		32.8 nM
CC(C)S(=O)(=O)N[C@@H]1CCC[C@@H]1c1ccc(Br)cc1 (racemic)		147 nM
CC(C)S(=O)(=O)N[C@@H]1CCC[C@@H]1c1ccc(I)cc1		22.6 nM
CC(C)S(=O)(=O)N[C@@H]1CCC[C@@H]1c1ccc(C#N)cc1		403 nM
CC(C)S(=O)(=O)N[C@@H]1CCC[C@@H]1c1ccc([N+](=O)[O-])cc1 (racemic)		190 nM
CC(C)S(=O)(=O)N[C@H]1CCC[C@H]1c1ccc(Br)cc1	27%	
CC(C)S(=O)(=O)N[C@@H]1CCC[C@@H]1c1ccc(I)cc1 (racemic)		45.8 nM
CC(C)S(=O)(=O)N[C@@H]1CCC[C@H]1c1ccc(I)cc1	12%	
CC(C)S(=O)(=O)N[C@@H]1CCC[C@@H]1c1ccc(Br)cc1		68 nM
CC(C)S(=O)(=O)N[C@H]1CCC[C@@H]1c1ccc(I)cc1 (racemic)		93.1 nM
CC(C)S(=O)(=O)N[C@H]1CCC[C@H]1c1ccc(C#N)cc1	17%	
CC(CNS(=O)(=O)C(C)C)c1ccccc1 (racemic)	0%	

The remaining lines, values ahead:

Potentiation [1]	EC50 [2]	SMILES
6%		CC(C)S(=O)(=O)N[C@@H]1CCC[C@H]1c1ccccc1
70%		CC(C)S(=O)(=O)N[C@H]1CCC[C@@H]1c1ccccc1 (racemic)
	1100 nM	CC(C)S(=O)(=O)N[C@@H]1CCC[C@@H]1c1ccc(F)c(F)c1 (racemic)
	551 nM	CC(C)S(=O)(=O)N[C@H]1CCC[C@@H]1c1ccccc1
	118 nM	CC(C)S(=O)(=O)N[C@@H]1CCC[C@@H]1c1cc(F)cc(F)c1
57%		CC(C)S(=O)(=O)N[C@@H]1CCC[C@@H]1c1ccc(F)cc1 (racemic)
	621 nM	CC(C)S(=O)(=O)N[C@@H]1CCC[C@@H]1c1cccc(F)c1 (racemic)
	281 nM	CC(C)S(=O)(=O)N[C@@H]1CCC[C@@H]1c1cc(F)cc(F)c1 (racemic)
	1740 nM	CC(C)S(=O)(=O)N[C@@H]1CCC[C@@H]1c1ccccc1
	130 nM	CC(C)S(=O)(=O)N[C@H]1CCC[C@@H]1c1ccc(Br)cc1 (racemic)
34%		CC(C)S(=O)(=O)N[C@H]1CCC[C@H]1c1ccc(I)cc1
5%		CC(C)S(=O)(=O)N[C@H]1CCC[C@H]1c1cc(F)cc(F)c1
2%		CC(C)S(=O)(=O)N[C@H]1CCC[C@H]1c1ccccc1
2%		CC(C)S(=O)(=O)N[C@@H]1CCC[C@H]1c1ccc(Br)cc1
48%		CC(C)S(=O)(=O)N[C@@H]1CCC[C@@H]1c1ccccc1 (racemic)
